Test results published in ChEMBL document CHEMBL2046324, “Synthesis and biological evaluation of 1-arylsulfonyl-5-(N-hydroxyacrylamide)indoles as potent histone deacetylase inhibitors with antitumor activity in vivo” (J Med Chem, 2012).
In brackets after ≈: the same amount, converted by molar mass.

Legend:
Tubulin (Homo sapiens) [1] = target: T1, Tubulin (Homo sapiens) (UniProt P68371+Q9H4B7+P0DPH7+P68366+Q13509+Q71U36+P04350+Q3ZCM7+P07437+P68363+Q9BQE3+Q6PEY2+Q13885+Q9BVA1+Q9BUF5); assay: Inhibition of HDAC in human PC3 cells assessed as tubulin acetylation after 48 hrs by Western blot analysis; details: PC-3
A549 [2] = assay: Antitumor activity against human A549 cells xenografted in nude mouse assessed as tumor growth delay at 200 mg/kg, po administered QD till end point; format: functional
In short: (§1)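 At about 65 mm³ they were randomized, seven per group, and dosed po daily at 10 mL/kg in 0.5% carboxymethyl cellulose until a 1000 mm³ end point. Volume was w²l/2. TTE came from linear regression of log volume; TGD = T − C and %TGD = (T − C)/C × 100.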

Mus musculus [3] = assay: Toxicity in nude mouse bearing human A549 cells assessed as body weight change at 200 mg/kg, po QD; format: organism-based; design: dose 200 mg/kg, route oral; details: in vivo
In short: (§2)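 Nude mice bearing sc A549 xenografts were dosed po daily in 0.5% carboxymethyl cellulose at 10 mL/kg, scaled to body weight.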

[4] = Tmax in Sprague-Dawley rat at 20 mg/kg, po; format: ADME, organism-based; design: dose 20 mg/kg, route oral; details: in vivo
In short: (§3)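 Male Sprague-Dawley rats (250–350 g, 8–10 weeks), three per group. Single 2 mg/kg iv bolus into the jugular vein in PEG400/DMSO (80:20, v/v), or 20 mg/kg orally in 1% carboxymethyl cellulose plus 0.5% Tween 80. Plasma was assayed by LC-MS/MS (MRM) and analysed noncompartmentally.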

CYP2E1 = CYP2E1 (Homo sapiens, UniProt P05181); assay: Inhibition of CYP2E1 at 10 uM; format: ADME
Sequence of CYP2E1 (P05181 whole entry): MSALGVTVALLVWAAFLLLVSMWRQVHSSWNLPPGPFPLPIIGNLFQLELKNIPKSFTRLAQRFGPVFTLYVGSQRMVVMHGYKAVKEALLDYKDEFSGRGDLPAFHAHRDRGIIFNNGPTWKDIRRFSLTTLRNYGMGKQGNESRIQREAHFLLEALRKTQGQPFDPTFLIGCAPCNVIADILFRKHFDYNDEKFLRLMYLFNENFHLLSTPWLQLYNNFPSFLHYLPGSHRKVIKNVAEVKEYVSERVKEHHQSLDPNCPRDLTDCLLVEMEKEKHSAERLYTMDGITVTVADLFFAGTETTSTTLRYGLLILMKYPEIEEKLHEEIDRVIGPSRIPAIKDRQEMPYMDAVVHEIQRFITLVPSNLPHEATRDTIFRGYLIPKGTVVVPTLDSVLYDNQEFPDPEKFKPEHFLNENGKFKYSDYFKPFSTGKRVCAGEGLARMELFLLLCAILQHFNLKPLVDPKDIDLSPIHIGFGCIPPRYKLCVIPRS

[5] = Half life in Sprague-Dawley rat at 20 mg/kg, po; format: ADME, organism-based; design: dose 20 mg/kg, route oral; details: in vivo
In short: as §3

[6] = Solubility of the compound in EtOH after 24 hrs by HPLC analysis; format: physicochemical
PC-3 = assay: cells; format: functional; details: Homo sapiens, PC-3, 48 h
[7] = Solubility of the compound in water after 24 hrs by HPLC analysis; format: physicochemical
[8] = Volume of distribution at steady state in Sprague-Dawley rat at 2 mg/kg, iv; format: ADME, organism-based; design: dose 2 mg/kg, route intravenous; details: in vivo, read-out: Vdss
In short: as §3

A549 [9] = assay: Antitumor activity against human A549 cells xenografted in po dosed nude mouse assessed as tumor growth delay administered QD till end point; format: functional, organism-based
Mus musculus [10] = assay: Toxicity in nude mouse bearing human A549 cells assessed as adverse effects at 100 mg/kg, po QD; format: organism-based; design: dose 100 mg/kg, route oral; details: in vivo
CYP2C9 = CYP2C9 (Homo sapiens, UniProt P11712); assay: Inhibition of CYP2C9 at 10 uM; format: ADME
Sequence of CYP2C9 (P11712 whole entry): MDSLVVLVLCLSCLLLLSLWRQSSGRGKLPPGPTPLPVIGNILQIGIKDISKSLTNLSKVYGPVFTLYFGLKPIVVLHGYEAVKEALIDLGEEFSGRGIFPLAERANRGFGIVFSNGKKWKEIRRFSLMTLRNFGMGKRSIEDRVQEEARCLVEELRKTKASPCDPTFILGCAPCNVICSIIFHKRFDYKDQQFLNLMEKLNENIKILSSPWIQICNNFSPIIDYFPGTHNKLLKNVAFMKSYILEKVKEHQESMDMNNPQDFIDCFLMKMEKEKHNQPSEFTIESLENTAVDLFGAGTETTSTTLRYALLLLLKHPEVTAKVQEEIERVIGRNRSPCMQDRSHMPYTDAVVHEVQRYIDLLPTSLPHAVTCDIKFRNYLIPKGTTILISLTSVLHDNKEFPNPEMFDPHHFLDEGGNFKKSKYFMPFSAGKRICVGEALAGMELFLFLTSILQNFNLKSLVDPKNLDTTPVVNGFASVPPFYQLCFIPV

CYP1A2 = target: T2, CYP1A2 (Homo sapiens, UniProt P05177); assay: Inhibition of CYP1A2 at 10 uM; format: ADME
T2 sequence (P05177 whole entry): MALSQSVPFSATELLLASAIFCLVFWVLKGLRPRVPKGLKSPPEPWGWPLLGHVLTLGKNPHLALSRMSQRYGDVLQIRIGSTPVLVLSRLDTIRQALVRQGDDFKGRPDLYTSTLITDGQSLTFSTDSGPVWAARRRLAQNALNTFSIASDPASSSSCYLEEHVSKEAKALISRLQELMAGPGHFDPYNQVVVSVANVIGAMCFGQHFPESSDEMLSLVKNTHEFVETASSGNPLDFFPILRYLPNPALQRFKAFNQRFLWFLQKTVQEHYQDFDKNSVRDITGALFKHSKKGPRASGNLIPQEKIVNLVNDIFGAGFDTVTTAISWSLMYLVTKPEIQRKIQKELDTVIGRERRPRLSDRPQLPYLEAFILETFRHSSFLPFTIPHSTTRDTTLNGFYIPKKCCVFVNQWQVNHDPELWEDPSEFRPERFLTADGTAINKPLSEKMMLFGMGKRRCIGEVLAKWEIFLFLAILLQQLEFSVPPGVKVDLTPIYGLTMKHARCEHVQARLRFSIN

CYP2C8 = target: T3, CYP2C8 (Homo sapiens, UniProt P10632); assay: Inhibition of CYP2C8 at 10 uM; format: ADME
T3 sequence (P10632 whole entry): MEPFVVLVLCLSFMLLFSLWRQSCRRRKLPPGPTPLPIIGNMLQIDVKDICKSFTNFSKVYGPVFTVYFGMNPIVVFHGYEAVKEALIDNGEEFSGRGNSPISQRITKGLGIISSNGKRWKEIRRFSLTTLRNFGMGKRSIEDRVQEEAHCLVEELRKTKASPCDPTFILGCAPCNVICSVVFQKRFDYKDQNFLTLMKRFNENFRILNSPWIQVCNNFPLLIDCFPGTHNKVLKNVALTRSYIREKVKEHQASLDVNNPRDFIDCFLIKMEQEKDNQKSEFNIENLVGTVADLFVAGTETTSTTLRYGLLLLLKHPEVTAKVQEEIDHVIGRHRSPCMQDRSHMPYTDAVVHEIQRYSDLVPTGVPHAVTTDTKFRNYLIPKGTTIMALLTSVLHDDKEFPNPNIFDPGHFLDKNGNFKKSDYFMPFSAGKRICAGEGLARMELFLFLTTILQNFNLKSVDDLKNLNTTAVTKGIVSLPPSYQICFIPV

A549 [11] = assay: Antitumor activity against human A549 cells xenografted in nude mouse assessed as time to end point at 100 mg/kg, po administered QD till end point; format: functional
cells = format: functional, Hep 3B2; details: Homo sapiens, Hep3B, 48 h
CYP2C19 = CYP2C19 (Homo sapiens, UniProt P33261); assay: Inhibition of CYP2C19 at 10 uM; format: ADME
Sequence of CYP2C19 (P33261 whole entry): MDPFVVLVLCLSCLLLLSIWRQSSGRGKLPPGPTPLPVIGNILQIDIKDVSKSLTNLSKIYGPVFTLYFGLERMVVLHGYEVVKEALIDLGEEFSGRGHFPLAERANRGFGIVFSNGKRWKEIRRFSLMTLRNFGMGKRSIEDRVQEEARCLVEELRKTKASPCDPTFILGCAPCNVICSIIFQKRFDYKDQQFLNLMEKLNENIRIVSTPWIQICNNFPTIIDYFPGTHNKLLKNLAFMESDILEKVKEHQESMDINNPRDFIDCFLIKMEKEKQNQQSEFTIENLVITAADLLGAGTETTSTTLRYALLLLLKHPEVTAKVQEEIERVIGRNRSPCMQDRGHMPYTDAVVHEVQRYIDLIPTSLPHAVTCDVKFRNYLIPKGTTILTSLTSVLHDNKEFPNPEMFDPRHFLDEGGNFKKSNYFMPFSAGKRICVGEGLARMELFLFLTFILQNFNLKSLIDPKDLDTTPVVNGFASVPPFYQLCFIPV

CYP2D6 = CYP2D6 (Homo sapiens, UniProt P10635); assay: Inhibition of CYP2D6 at 10 uM; format: ADME
Sequence of CYP2D6 (P10635 whole entry): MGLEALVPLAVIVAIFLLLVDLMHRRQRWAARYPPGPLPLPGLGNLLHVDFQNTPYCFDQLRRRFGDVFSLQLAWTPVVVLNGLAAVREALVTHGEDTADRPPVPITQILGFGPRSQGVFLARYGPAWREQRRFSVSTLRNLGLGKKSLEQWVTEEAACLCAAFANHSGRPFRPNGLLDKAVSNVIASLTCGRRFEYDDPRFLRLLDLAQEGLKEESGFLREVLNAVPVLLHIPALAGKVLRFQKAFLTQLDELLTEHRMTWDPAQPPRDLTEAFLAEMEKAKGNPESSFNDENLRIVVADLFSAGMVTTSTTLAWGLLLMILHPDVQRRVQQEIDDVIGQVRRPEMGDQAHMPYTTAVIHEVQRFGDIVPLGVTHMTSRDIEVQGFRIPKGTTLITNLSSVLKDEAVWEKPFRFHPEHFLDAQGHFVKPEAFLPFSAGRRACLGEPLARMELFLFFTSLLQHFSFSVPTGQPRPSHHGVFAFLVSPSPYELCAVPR

[12] = Clearance in Sprague-Dawley rat at 2 mg/kg, iv; format: ADME, organism-based; design: dose 2 mg/kg, route intravenous; details: in vivo
In short: as §3

A549 [13] = assay: Growth inhibition of human A549 cells after 48 hrs by SRB assay; format: functional; details: Homo sapiens, A549, 48 h
In short: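 A549 cells were grown in RPMI 1640 with 10% FBS and 2 mM glutamine at 37 °C in 5% CO₂, then seeded in medium with 5% FBS. A 24 h TCA-fixed plate gave T₀. Cells were exposed to compound or DMSO for 48 h, fixed with 10% TCA and stained with 0.4% SRB; bound dye was solubilized in 10 mM Tris and read at 515 nm. GI₅₀ was the concentration halving net protein increase. At least three independent experiments.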

Mus musculus [14] = assay: Toxicity in nude mouse bearing human A549 cells assessed as adverse effects at 200 mg/kg, po QD; format: organism-based; design: dose 200 mg/kg, route oral; details: in vivo
[15] = Cmax in Sprague-Dawley rat at 20 mg/kg, po; format: ADME, organism-based; design: dose 20 mg/kg, route oral; details: in vivo
In short: as §3

A549 [16] = assay: Antitumor activity against human A549 cells xenografted in nude mouse assessed as tumor growth delay at 100 mg/kg, po administered QD till end point; format: functional
A549 [17] = assay: Antitumor activity against human A549 cells xenografted in nude mouse assessed as tumor growth inhibition at 200 mg/kg, po administered QD till end point; format: functional; details: read-out: GI
Mus musculus [18] = assay: Toxicity in nude mouse bearing human A549 cells assessed as body weight change at 100 mg/kg, po QD; format: organism-based; design: dose 100 mg/kg, route oral; details: in vivo
In short: as §2

[19] = AUC (0 to infinity) in Sprague-Dawley rat at 2 mg/kg, iv; format: ADME, organism-based; design: dose 2 mg/kg, route intravenous, time infinity; details: plasma
In short: as §3

Tubulin (Homo sapiens) [20] = target: T1, Tubulin (Homo sapiens); assay: Inhibition of HDAC in human A549 cells assessed as tubulin acetylation after 48 hrs by Western blot analysis
[21] = AUC (0 to infinity) in Sprague-Dawley rat at 20 mg/kg, po; format: ADME, organism-based; design: time infinity, dose 20 mg/kg, route oral; details: plasma
In short: as §3

[22] = Oral bioavailability in Sprague-Dawley rat at 20 mg/kg; format: ADME, organism-based; details: in vivo
In short: as §3

CYP3A4 = CYP3A4 (Homo sapiens, UniProt P08684); assay: Inhibition of CYP3A4 at 10 uM; format: ADME
Sequence of CYP3A4 (P08684 whole entry): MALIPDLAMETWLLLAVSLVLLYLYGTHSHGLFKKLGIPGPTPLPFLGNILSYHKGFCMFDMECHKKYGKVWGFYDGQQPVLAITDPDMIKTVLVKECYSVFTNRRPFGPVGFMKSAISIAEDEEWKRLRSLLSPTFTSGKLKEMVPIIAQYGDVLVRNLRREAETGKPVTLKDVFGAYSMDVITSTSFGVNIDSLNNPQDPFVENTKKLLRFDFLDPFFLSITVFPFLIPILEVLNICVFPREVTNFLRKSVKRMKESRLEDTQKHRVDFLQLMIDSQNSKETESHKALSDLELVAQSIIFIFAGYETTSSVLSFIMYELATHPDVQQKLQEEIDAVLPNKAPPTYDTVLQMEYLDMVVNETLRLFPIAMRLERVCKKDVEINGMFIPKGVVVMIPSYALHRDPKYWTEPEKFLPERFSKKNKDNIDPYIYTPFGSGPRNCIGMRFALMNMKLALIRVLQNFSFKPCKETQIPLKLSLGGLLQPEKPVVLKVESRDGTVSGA

MDA-MB-231 = assay: cells; format: functional; details: Homo sapiens, MDA-MB-231, 48 h
A549 [23] = assay: Antitumor activity against human A549 cells xenografted in nude mouse assessed as time to end point at 200 mg/kg, po administered QD till end point; format: functional
In short: as §1

A549 [24] = assay: Antitumor activity against human A549 cells xenografted in nude mouse assessed as tumor growth inhibition at 100 mg/kg, po administered QD till end point; format: functional; details: read-out: GI
In short: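 A549 sc xenografts in female nude mice, seven per group, dosed po daily in 0.5% carboxymethyl cellulose (10 mL/kg) to a 1000 mm³ end point. Tumor volume was w²l/2. TGI was expressed as % T/C of tumor volumes, treated versus control, and compared with control by P value at the indicated days.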

[25] = Half life in Sprague-Dawley rat at 2 mg/kg, iv; format: ADME, organism-based; design: dose 2 mg/kg, route intravenous; details: in vivo
In short: as §3

## O=C(/C=C/c1ccc2c(ccn2S(=O)(=O)c2ccccc2)c1)NO
Tubulin (Homo sapiens) [1]
  inhibition: Dose-dependent effect
A549 [2]
  Activity: 47%
Mus musculus [3]
  Activity: Non-toxic
[4]
  Tmax: 1.7 h
CYP2E1
  inhibition at 10 µM: 22%
[5]
  half-life: 5.5 h
[6]
  solubility at 24 h: 939 µg/mL (≈ 2740 µM)
PC-3
  GI50: 0.62 µM
[7]
  solubility at 24 h: < 1 µg/mL
[8]
  Vd: 2.1 L/kg
A549 [9]
  Activity: Dose-dependent effect
Mus musculus [10]
  Activity: Non-toxic
CYP2C9
  inhibition at 10 µM: 22%
CYP1A2
  inhibition at 10 µM: 51%
CYP2C8
  inhibition at 10 µM: 78%
A549 [11]
  Time: 36.2 days
cells
  GI50: 0.41 µM
CYP2C19
  inhibition at 10 µM: 78%
CYP2D6
  inhibition at 10 µM: 31%
[12]
  clearance: 35.5 mL/min/kg
A549 [13]
  GI50: 1.02 µM
Mus musculus [14]
  Activity: Non-toxic
[15]
  Cmax: 217 ng/mL
A549 [16]
  Activity: 34%
A549 [17]
  inhibition in vivo at 200 mg/kg: 32.1%
Mus musculus [18]
  Activity: Non-toxic
[19]
  AUC(0-inf): 927 ng·h/mL
Tubulin (Homo sapiens) [20]
  inhibition: Dose-dependent effect
[21]
  AUC(0-inf): 916 ng·h/mL
[22]
  bioavailability: 10%
CYP3A4
  inhibition at 10 µM: 65%
MDA-MB-231
  GI50: 0.48 µM
A549 [23]
  Time: 39.8 days
A549 [24]
  inhibition in vivo at 100 mg/kg: 15%
[25]
  half-life: 2.6 h
